In assay [1] the test system is HeLa. Briefly: Effective concentration required to inhibit vesicular stomatitis virus (VSV)-induced cytopathicity by 50% in HeLa cell lines. The note with it: Homo sapiens. Type of assay: functional, cell-based.
The subject of assay [2] is Vero. Briefly: Effective concentration required to inhibit reovirus-induced cytopathicity by 50% in Vero cell lines. Type of assay: functional, cell-based. The note with it: Chlorocebus sabaeus.
Assay [3] has as its system HeLa. Description: Effective concentration required to inhibit respiratory synaptial(RSV) virus-induced cytopathicity by 50% in HeLa cell lines. Type of assay: functional, cell-based. The note with it: Homo sapiens.
The subject of assay [4] is E6SM. Briefly: Effective concentration required to inhibit Herpes simplex virus-1 (HSV-1) induced cytopathicity by 50% in E6SM cell lines. Type of assay: functional, cell-based. Conditions: Homo sapiens.
In assay [5] the test system is E6SM. Description: Effective concentration required to inhibit Herpes simplex virus-2 (HSV-2) induced cytopathicity by 50% in E6SM cell lines. Type of assay: functional, cell-based. Conditions: Homo sapiens.
Assay [6] relates to HeLa. Briefly: Effective concentration required to inhibit Coxsackie virus B4-induced cytopathicity by 50% in HeLa cell lines. Type of assay: functional, cell-based. The note with it: Homo sapiens.
The test system of assay [7] is E6SM. Briefly: Effective concentration required to inhibit vesicular stomatitis virus(VSV) -induced cytopathicity by 50% in E6SM cell lines. Type of assay: functional, cell-based. Conditions: Homo sapiens.
Assay [8] has as its system Vero. Description: Effective concentration required to inhibit respiratory synaptial (RSV) virus-induced cytopathicity by 50% in Vero cell lines. Type of assay: functional, cell-based. Conditions: Chlorocebus sabaeus.
Assay [9] concerns HeLa. Description: Minimum inhibitory concentration required to elicit microscopically visible cell morphology in HeLa cell lines. Type of assay: functional. The note with it: Homo sapiens.
In assay [10] the test system is E6SM. Briefly: Minimum inhibitory concentration required to elicit microscopically visible cell morphology in E6SM cell lines. Type of assay: functional. The note with it: Homo sapiens.
For assay [11], the system named is E6SM. Description: Effective concentration required to inhibit Vaccinia virus-induced cytopathicity by 50% in E6SM cell lines. Type of assay: functional, cell-based. The note with it: Homo sapiens.
Assay [12] deals with E6SM. Briefly: Effective concentration required to inhibit Herpes simplex virus-1(HSV-1) / […] kinase deficient (TK-)B2006 / VMW1837 induced cytopathicity by 50% in E6SM cell lines. The note with it: Homo sapiens. Type of assay: functional, cell-based.
In assay [13] the test system is Vero. Description: Effective concentration required to inhibit PuntaToro virus-induced cytopathicity by 50% in Vero cell lines. Conditions: Chlorocebus sabaeus. Type of assay: functional, cell-based.
The subject of assay [14] is Vero. Description: Effective concentration required to inhibit parainfluenza-3 virus-induced cytopathicity by 50% in Vero cell lines. Conditions: Chlorocebus sabaeus. Type of assay: functional, cell-based.
The target of assay [15] is T1, Adenosylhomocysteinase (Homo sapiens, UniProt P23526). Briefly: Inhibition of purified recombinant human placental S-adenosyl-homocysteine hydrolase. In a few lines: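 Enzyme preincubated at 37 °C in assay buffer with inactivator (5-40 µM). Residual activity was read over time in the synthetic direction from the formation of [8-14C]-AdoHcy, using 10 µM [8-14C]-Ado, 5 mM D,L-Hcy, 20 mM potassium phosphate pH 7.5, 1 mg/mL BSA and 1 mM EDTA, 10 min at 37 °C. Reaction stopped with HCl; Ado/AdoHcy separated on Cellex P.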
Target sequence in this assay (P23526 whole entry): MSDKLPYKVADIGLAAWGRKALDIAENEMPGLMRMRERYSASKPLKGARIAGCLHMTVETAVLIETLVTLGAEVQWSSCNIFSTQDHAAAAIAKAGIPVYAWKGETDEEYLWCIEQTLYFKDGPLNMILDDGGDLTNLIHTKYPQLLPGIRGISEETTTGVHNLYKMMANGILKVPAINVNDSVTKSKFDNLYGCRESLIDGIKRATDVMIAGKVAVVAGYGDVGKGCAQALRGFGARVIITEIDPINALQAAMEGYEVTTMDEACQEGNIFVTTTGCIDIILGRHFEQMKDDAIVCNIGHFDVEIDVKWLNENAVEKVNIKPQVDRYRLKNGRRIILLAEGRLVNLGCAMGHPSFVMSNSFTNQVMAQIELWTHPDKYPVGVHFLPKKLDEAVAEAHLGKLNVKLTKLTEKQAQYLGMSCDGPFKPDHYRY

For assay [16], the system named is HEL. Description: Effective concentration required to inhibit cytomegalo virus-induced cytopathicity by 50% in AD-169 strain HEL cell lines. Type of assay: functional, cell-based. Conditions: Homo sapiens.
Assay [17] deals with HEL. Description: Effective concentration required to inhibit thymidine kinase (TK+) Varicella-Zoster virus-induced cytopathicity by 50% in YS strain HEL cell lines. Type of assay: functional, cell-based. Conditions: Homo sapiens.
For assay [18], the system named is HEL. Briefly: Effective concentration required to inhibit Thymidine kinase deficient (TK-) Varicella-Zoster virus-induced cytopathicity by 50% in YS/R strain HEL cell lines. Type of assay: functional, cell-based. Conditions: Homo sapiens.
Assay [19] can be described thus: half life of enzyme inactivation at 15 uM. Type of assay: functional. An outline of the steps:
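Recombinant human placental AdoHcy hydrolase was preincubated with inhibitor (5-40 µM range) in assay buffer at 37 °C. Residual activity was read at set times in the synthetic direction: [8-14C]-AdoHcy formation from 10 µM [8-14C]-Ado plus 5 mM D,L-Hcy, in 20 mM K phosphate pH 7.5, 1 mg/mL BSA, 1 mM EDTA, for 10 min at 37 °C. HCl stopped the reaction, and products were separated on Cellex P.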

Assay [20] deals with HEL. Description: Effective concentration required to inhibit cytomegalo virus-induced cytopathicity by 50% in Davis-169 strain HEL cell lines. Type of assay: functional, cell-based. The note with it: Homo sapiens.
Assay [21] has as its target T1, Adenosylhomocysteinase.
Target sequence in this assay (P23526 2-432 limits assumed): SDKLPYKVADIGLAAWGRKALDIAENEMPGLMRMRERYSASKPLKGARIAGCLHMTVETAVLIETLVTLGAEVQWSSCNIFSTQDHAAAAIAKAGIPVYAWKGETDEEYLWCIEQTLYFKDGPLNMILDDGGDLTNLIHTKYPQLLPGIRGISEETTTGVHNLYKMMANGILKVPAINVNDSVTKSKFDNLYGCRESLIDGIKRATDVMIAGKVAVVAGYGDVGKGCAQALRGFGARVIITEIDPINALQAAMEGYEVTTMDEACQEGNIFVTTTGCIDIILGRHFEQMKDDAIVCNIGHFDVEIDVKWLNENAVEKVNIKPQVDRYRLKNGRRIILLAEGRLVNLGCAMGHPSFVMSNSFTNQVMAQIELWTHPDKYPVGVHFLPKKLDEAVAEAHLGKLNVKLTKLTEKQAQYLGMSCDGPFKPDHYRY
Assay [22] deals with Vero. Description: Effective concentration required to inhibit Junin virus-induced cytopathicity by 50% in Vero cell lines. Type of assay: functional, cell-based. The note with it: Chlorocebus sabaeus.
The target of assay [23] is T1, Adenosylhomocysteinase. This is another data set of the same source.
Target sequence in this assay (P23526 2-432 limits assumed): as above
The subject of assay [24] is HEL. Briefly: Effective concentration required to inhibit thymidine kinase (TK+) Varicella-Zoster virus-induced cytopathicity by 50% in OKA strain HEL cell lines. Conditions: Homo sapiens. Type of assay: functional, cell-based.
The test system of assay [25] is Vero. Description: Effective concentration required to inhibit Tacaribe virus-induced cytopathicity by 50% Vero cell lines. Type of assay: functional, cell-based. Conditions: Chlorocebus sabaeus.
The target of assay [26] is T1, Adenosylhomocysteinase. This is another data set of the same source.
Target sequence in this assay (P23526 2-432 limits assumed): as above
Assay [27] concerns HEL. Briefly: Minimum inhibitory concentration required to elicit microscopically visible cell morphology in HEL cell lines. Type of assay: functional. Conditions: Homo sapiens.
Assay [28] has as its system HEL. Description: Effective concentration required to inhibit Thymidine kinase deficient (TK-) Varicella-Zoster virus-induced cytopathicity by 50% in 07/01 strain HEL cell lines. Conditions: Homo sapiens. Type of assay: functional, cell-based.
Assay [29] concerns Vero. Briefly: Effective concentration required to inhibit Sindbis virus-induced cytopathicity by 50% in Vero cell lines. Type of assay: functional, cell-based. Conditions: Chlorocebus sabaeus.
The test system of assay [30] is HEL. Briefly: Effective concentration required to inhibit cytomegalo virus(CMV) -induced cytopathicity by 50% in AD-169 strain HEL cell lines. Type of assay: functional, cell-based. Conditions: Homo sapiens.
Assay [31] concerns Vero. Description: Effective concentration required to inhibit Punta Toro virus-induced cytopathicity by 50% in Vero cell lines. Type of assay: functional, cell-based. The note with it: Chlorocebus sabaeus.
In assay [32] the test system is Vero. Briefly: Minimum inhibitory concentration required to elicit microscopically visible cell morphology in Vero cell lines. Type of assay: functional. Conditions: Chlorocebus sabaeus.
The subject of assay [33] is HeLa. Description: Effective concentration required to inhibit respiratory synaptial (RSV) virus-induced cytopathicity by 50% in HeLa cell lines. Type of assay: functional, cell-based. Conditions: Homo sapiens.

SMILES strings stand for the structures. pEC50, pKi: −log10 of the molar value. Values after ≈ are worked out from the molar mass of the structure shown.

Regarding `NC(=O)c1ncn([C@@H]2O[C@H](CO)[C@@H](O)[C@H]2O)n1` [RIBAVIRIN], the pEC50 in assay [1] is 3.00; in assay [2], 4.40; in assay [3], 5.82; in [4], 3.49; in assay [5], 3.49; in [6] it was less than 3.49. Further, the pEC50 in assay [7] was 4.40; in assay [8], less than 2.80; in assay [11], 4.19; in [12], 8.30; in [13] it was 4.40; in assay [14], 3.71. For the same compound, the MIC in assay [9] and in [10] was more than 1600 µM throughout.

As to `CC#CSC[C@H]1OC(n2cnc3c(N)ncnc32)[C@H](O)[C@@H]1O` (stereo partly drawn), the pKi in assay [15] is 4.80. The negative-log EC50 (pEC50) in assay [16] was less than 3.70; in assay [17], less than 3.70; in assay [1], less than 2.91; in [2] it was less than 3.92; in [3], less than 3.60; in assay [4] it was 3.60. Besides, the negative-log EC50 (pEC50) in [18] was 3.70; in assay [5], 3.21; in [6], less than 3.92; in assay [7], less than 3.60; in assay [8], less than 2.91; in assay [20] it was less than 3.70. For the same compound, the pEC50 in [22] was less than 3.70; in [24] it was less than 3.70; in assay [11] it was 4.31; in assay [25], less than 3.70; in [12], less than 3.60; in [13] it was less than 3.92. The values for the pEC50 in assay [14], in assay [28] and in assay [29] were less than 3.92, 3.70 and less than 4.40, respectively. In assay [19], the T1/2 worked out at 7 min. Further, the NADH content in assay [21] worked out at 0.32. Further, the MIC in [9] was more than 1240 µM; in [10], 1240 µM (≈ 398 µg/mL); in [27], more than 200 µM. In addition, the NAD+ content in assay [23] was 0.68. The K inact in assay [26] came to 0.062 min⁻¹.

For the compound `Nc1nc2c(ncn2COC(CO)CO)c(=O)[nH]1` [GANCICLOVIR], the negative logarithm of the EC50 (pEC50) was 5.11 in [16]; less than 4.00 in assay [1]; 8.92 in assay [4]; 8.92 in assay [5]; 4.93 in [20]; less than 4.00 in assay [11]. Further, the MIC is more than 1600 µM in [10] and more than 150 µM in assay [27].

In the case of `C=C=CSC[C@H]1OC(n2cnc3c(N)ncnc32)[C@H](O)[C@@H]1O` (stereo partly drawn), the pKi in assay [15] is 4.80. Also, the pEC50 in [16] was less than 3.70; in assay [17] it was less than 3.70; in assay [1], less than 3.60; in assay [2], less than 3.42; in assay [3] it was less than 3.60; in assay [4], 3.60. The negative-log EC50 (pEC50) in [18] is less than 3.70; in [5], less than 3.60; in assay [6], less than 3.22; in assay [7] it was less than 3.60; in assay [8] it was less than 3.60; in [20], less than 3.70. The pEC50 was less than 3.70 in assay [22]; less than 3.70 in assay [24]; 5.72 in assay [11]; less than 3.70 in assay [25]; 3.82 in [12]; less than 3.21 in [13]. The pEC50 in assay [14] was less than 3.21; in assay [28], 4.06; in assay [29], less than 3.70. In assay [19], this compound displayed a T1/2 of 7 min. The compound also displayed an NADH content in [21] of 0.3. Moreover, the MIC is 1240 µM (≈ 398 µg/mL) in assay [9], 1240 µM (≈ 398 µg/mL) in assay [10] and more than 200 µM in assay [27]. For the same compound, the NAD+ content in [23] was 0.7. Further, the K inact in [26] is 0.12 min⁻¹.

Turning to `Nc1nc2c(ncn2COCCO)c(=O)[nH]1` [ACYCLOVIR], the pEC50 was 5.39 in assay [17], 4.20 in assay [18], 5.34 in assay [24] and 4.39 in assay [28]. In assay [27], this compound had an MIC of more than 150 µM.

`C#CCSC[C@H]1OC(n2cnc3c(N)ncnc32)[C@H](O)[C@@H]1O` (stereo partly drawn): in assay [15], the pKi is 4.35. Also, the negative logarithm of the EC50 (pEC50) was less than 3.70 in assay [17]; less than 3.60 in assay [1]; less than 3.92 in [2]; less than 3.60 in assay [3]; less than 3.60 in assay [4]; 3.90 in assay [18]. For the same compound, the negative-log EC50 (pEC50) was less than 3.60 in [5]; less than 3.92 in assay [6]; less than 3.60 in [7]; less than 3.60 in assay [8]; less than 3.70 in assay [30]; less than 3.70 in assay [20]. Also, the pEC50 in assay [22] is less than 3.70; in assay [24], less than 3.70; in assay [11], less than 3.60; in [25], less than 3.70; in assay [12], less than 3.60; in assay [13] it was less than 3.92. In addition, the negative logarithm of the EC50 (pEC50) in assay [14] is less than 3.92; in assay [28], 3.81; in assay [29], less than 4.40. This compound also registered a T1/2 in [19] of 19 min. This compound had an NADH content in assay [21] of 1. For the same compound, the figures for the MIC in [9], in assay [10] and in [27] were 1240 µM (≈ 398 µg/mL), 1240 µM (≈ 398 µg/mL) and more than 200 µM, respectively. The NAD+ content in assay [23] is 0. In addition, the K inact in assay [26] was 0.0074 min⁻¹.

Regarding `Nc1ncnc2c1ncn2C[C@H](O)CO` [(S)-DHPA], the pEC50 in assay [31] is less than 2.70; in assay [1] it was 3.64; in assay [2] it was 4.35; in [6] it was 3.64; in [8] it was less than 2.70; in assay [14] it was 3.64. In [33], this compound gave a pEC50 of 2.70. The MIC in assay [32] and in [9] was more than 2000 µM in each case.

The values above are taken from ChEMBL document CHEMBL1134563, “Synthesis, mechanism of action, and antiviral activity of a new series of covalent mechanism-based inhibitors of S-adenosyl-L-homocysteine hydrolase” (J Med Chem, 2001).
